Shown are actives, neighbours in structure and some others; about 4.1% of the full set was active somewhere.
KCNQ1 block: inhibitors of human KCNQ1 channel, primary screen, cell-based, thallium flux, high-throughput. Potassium voltage-gated channel subfamily KQT member 1 (Homo sapiens), P51787. 310,000 tested, 1.3% active. B-score at 10 µM. AID 2642, 2010. CHO-K1 KCNQ1, FluxOR thallium flux fluorescence; stronger effect = higher value;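 active means compounds whose thallium flux B-score, printed positive for inhibition, exceeds three library SD while starting fluorescence stays within three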;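 further: channel opened by potassium depolarization with thallium stimulus after 20 min compound exposure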
KCNQ1 act: potentiators or activators of KCNQ1 channel, primary screen, cell-based, thallium flux, high-throughput; Potassium voltage-gated channel subfamily KQT member 1 (Homo sapiens), P51787; CHO-K1 KCNQ1, thallium flux FluxOR fluorescence; stronger effect = higher value; B-score at 10 µM; 310,000 tested, 0.35% active; AID 2648, 2010;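 active means fluorescence ratio B-score, a plate-corrected score, at least three library SD, with initial intensity B-score within 5 SD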
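Test system: CHO-K1 cells stably expressing KCNQ1 / Medium: assay buffer / Also added: depolarizing K+/Tl+ stimulus, K2SO4 and Tl2SO4 each 12.5 mM in 5x stock / Incubation: 90 min dye loading and 20 min compound exposure, both at room temperature / Signal: thallium influx via FluxOR fluorescence, kinetic imaging / Evaluation: B score of baseline-normalized fluorescence ratio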
KCNK9 block: KCNK9 potassium channel inhibitors, primary screen, HEK293 cells, thallium flux | B-score at 10 µM | FluxOR thallium flux fluorescence; stronger effect = lower value | 310,000 tested, 1.2% active;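 active means ratio B-score over 3 SD below the library mean, with starting fluorescence within 5 SD of its mean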;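 further: negative B-score means less thallium flux so channel inhibition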
hERG rescue: hERG rescue from dofetilide block, primary screen, cell-based, CHO-hERG, FluxOR thallium flux, dofetilide IC70 | Voltage-gated inwardly rectifying potassium channel KCNH2 (Homo sapiens), Q12809 | dofetilide IC70 present | activation (rescue from dofetilide block), less the hit threshold, % at 10 µM | 310,000 tested, 0.51% active | AID 1511, 2009;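 active means activation above the mean of controls blocked by dofetilide plus 5 SD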;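 further: thallium influx through hERG after potassium depolarization seen as dye fluorescence rise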
KCNK3 inh: human KCNK3 channel inhibitors, primary screen, CHO cells, FluxOR thallium flux, B-score; 340,000 tested, 0.84% active; Potassium channel subfamily K member 3 (Homo sapiens), O14649; B-score at 10 µM; FluxOR fluorescence; stronger effect = lower value;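 active means B-score under library mean minus 4 SD, starting fluorescence ratio at most library mean plus 5 SD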;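 further: more negative B-score means stronger inhibition of thallium flux through KCNK3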
Target sequence (O14649 whole entry, looked up): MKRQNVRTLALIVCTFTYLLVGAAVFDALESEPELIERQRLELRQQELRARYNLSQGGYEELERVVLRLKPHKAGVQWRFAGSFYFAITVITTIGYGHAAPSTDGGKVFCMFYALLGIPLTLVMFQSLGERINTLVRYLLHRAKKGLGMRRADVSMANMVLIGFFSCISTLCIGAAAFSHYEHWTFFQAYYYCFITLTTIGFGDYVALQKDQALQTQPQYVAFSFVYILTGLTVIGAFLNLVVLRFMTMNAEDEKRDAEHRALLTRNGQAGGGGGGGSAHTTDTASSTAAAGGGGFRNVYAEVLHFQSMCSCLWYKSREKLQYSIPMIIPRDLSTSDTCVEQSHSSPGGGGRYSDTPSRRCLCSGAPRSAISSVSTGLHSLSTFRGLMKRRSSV
Cl transport mod: KCC2 cotransporter modulators, thallium flux, primary screen, cell-based, HEK293 KCC2, FluoZin-2 fluorescence, MLSMR | KCC2 cells, thallium flux FluoZin-2 fluorescence | 190,000 tested, 2.2% active | B-score of Tl+ flux slope (higher = more flux/activation; lower = inhibition) at 10 µM;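 active means thallium flux slope and its plate-corrected score both differing from the plate sample mean at a set confidence after two filtering rounds, in either direction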;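 further: slope of fluorescence scaled to starting intensity during 10 to 20 s after thallium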
The depositor's hits bear a star; i = inactive; . = no result shown.

SMILES	KCNQ1 block	KCNQ1 act	KCNK9 block	hERG rescue	KCNK3 inh	Cl transport mod
C[n+]1ccc(/C=C/c2c[nH]c3ccc(F)cc23)cc1	11*	i	-6.7*	-18	i	.
COc1ccc(NC(=O)c2sccc2OS(=O)(=O)N(C)C)cc1	i	i	i	-2	i	-0.53
Cc1ccsc1/C=N/NC(=O)C(O)c1ccccc1 (stereo not given)	i	i	i	0	i	.
CCOC(=O)c1ccc(N/C(=N\S(=O)(=O)c2ccc(F)cc2F)c2ccccc2)cc1	i	i	i	-12	i	0.024
O=C(COc1ccc(Br)cc1)Nc1ccccc1N1CCCC1	i	i	i	-8	i	1.5
O=C(c1ccc(=O)[nH]c1)N1CCN(S(=O)(=O)c2ccc3ccccc3c2)CC1	.	.	.	.	i	.
CCOC(=O)c1cc(NC(=O)Cc2ccc(S(=O)(=O)N3CCOCC3)s2)cc(C(=O)OCC)c1	7*	i	i	-16	i	.
Cc1ccc(S(=O)(=O)N(C)C)cc1-n1c(SCC(=O)Nc2ccccc2)nc2ccccc2c1=O	i	i	-7.9*	-12	i	-1.5
CCCCc1cc(=O)oc2cc(C)cc(OC(C)C(=O)NCc3cccnc3)c12 (stereo not given)	i	i	i	-14	i	.
Cn1c(-c2ccsc2)c(-c2cccs2)c2cc(Br)ccc21	.	.	.	.	i	.
NCCNc1ccc(C(=O)N2c3ccccc3Sc3ccccc32)cc1[N+](=O)[O-]	8*	i	i	-31	i	.
CC(=O)Nc1ccc(S(=O)(=O)NNC(=S)NCc2ccco2)cc1	i	i	i	-10	i	.
COc1ccc(CNC(=O)C2CC(C)=CCC2C(=O)O)cc1 (stereo not given)	i	i	i	2	i	.
CN(C)c1cc(N/N=C\c2ccccc2)nc(N(C)C)n1	i	i	i	-17	i	0.54
COc1ccc(CN(C)CC(=O)Nc2cccc(S(=O)(=O)N3CCCC3)c2)cc1F	.	.	.	.	i	.
Cc1ccccc1C(=O)N/N=C/c1ccc([N+](=O)[O-])s1	i	i	i	-7	i	5.2*
CC(CN(C)Cc1ccccc1)OC(=O)c1cccs1 (stereo not given)	i	i	i	47*	i	-0.042
CCOC(=O)C1=NN(C(=O)c2ccccc2)C(O)(c2ccc(C)cc2)C1 (stereo not given)	i	i	i	7.4*	i	52*
COc1cccc(CN(C)CCCn2ccc(NC(=O)OCc3ccccc3)nc2=O)c1	.	.	.	.	i	.
CC1(c2ccc([N+](=O)[O-])cc2)CC(C)(C)N(C(=O)c2ccccc2)c2ccccc21 (stereo not given)	6*	i	i	-17	.	-0.93
COC(=O)C(Cc1ccc(O)cc1)N1Cc2ccccc2C1=O (stereo not given)	i	i	i	-4	i	.
COc1ccccc1-n1c(SCC(=O)N2CCOCC2)nc2ccccc2c1=O	i	i	i	-6	i	.
CCOC(=O)c1c(C)[nH]c(=S)c(C#N)c1-c1ccc(Cl)cc1	i	9*	i	-4	i	11*
Cc1cc(NCc2ccccn2)n2nc(C)c(-c3ccccc3)c2n1	6*	i	i	-17	i	-1.2
O=C(NC1CCCCC1)C(c1ccc2ncccc2c1)N(Cc1ccc2c(c1)OCO2)C(=O)c1cccs1 (stereo not given)	6*	i	i	-6	i	.
SMILES	KCNQ1 block	KCNQ1 act	KCNK9 block	hERG rescue	KCNK3 inh	Cl transport mod
O=C1C(=C(I)I)c2ccccc2-c2ccccc21	.	.	.	.	-9.4*	.
COc1ccc(C(c2nnnn2C(C)(C)C)N2CCN(c3nc4ccccc4s3)CC2)cc1 (stereo not given)	i	i	-7.1*	-10	i	-0.45
CCOC(=O)C1=C(C)OC(N)=C(C#N)C1c1c(C)nn(-c2ccc(C)cc2)c1Cl (stereo not given)	i	i	-9.8*	-20	.	-0.67
CN1CCN(C(=S)NC(=O)c2ccc(S(=O)(=O)N3CCOCC3)cc2)CC1	i	i	i	-15	i	0.013
CC(=O)c1sc(NC(=O)c2cccc(C)c2)nc1C	i	i	i	-15	i	-0.64
Clc1cccc(Cl)c1C[n+]1ccc2ccccc2c1	i	i	i	-6	i	.
CCOC(=O)Cc1csc(NC(=S)NC(=O)c2ccccc2C)n1	i	16*	i	2	i	29*
O=C1OC2(CCCCC2)OC(=O)C1=CNc1nc2ccccc2s1	i	i	i	-14	i	3.7*
CC1CCCC(NC(=O)COC(=O)c2ccc3ncsc3c2)C1C (stereo not given)	.	.	.	.	i	.
COc1ccc(C(=O)C(/C=N/O)=N/Nc2ccc(F)cc2)cc1	10*	i	i	-9	i	-1.6
O=C(OCC(=O)N1CCCCC1)c1cc(=O)[nH]c2ccccc12	.	.	.	.	i	.
O=C(NC(=S)N1CCN(c2ccc(C(F)(F)F)cc2[N+](=O)[O-])CC1)c1cccs1	i	10*	i	3	i	64*
CCCCNC(=O)CCc1nc2cccnc2n1Cc1ccccc1	i	i	i	-5	i	.
COCCNC(=O)NC(=O)CN1C(=O)NC(Cc2c[nH]c3ccccc23)C1=O (stereo not given)	i	i	i	-7	i	.
CCOC(=O)c1cc2c(=Cc3ccc(N(C)C)cc3)c3ccccc3n2[n+]1C	.	.	.	.	-11*	.
CCN(CC)c1ccc2cc(S(=O)(=O)c3ccc(Cl)cc3)c(=O)oc2c1	10*	i	i	-8	i	i
Cc1ccc(C)c(OCc2cc(C(=O)N3C[C@@H](C)O[C@@H](C)C3)no2)c1	i	i	i	-11	i	.
COc1cc(OC)c(C2SCCN2S(=O)(=O)c2ccc(F)cc2)cc1OC (stereo not given)	i	i	i	-6	i	1
COCCn1c(SCC(=O)Nc2cccnc2Cl)nc2cc(Cl)ccc2c1=O	.	.	.	.	i	.
O=[N+]([O-])c1cc(Cl)cc(/C=N/Nc2nc3ccccc3s2)c1O	6*	i	i	-8	i	.
CCN(CC(=O)Nc1c(F)cccc1F)C(=O)c1ccc(OCc2c(C)noc2C)cc1	.	.	.	.	i	.
